Data set [1] can be described thus: Half life in human liver microsomes in presence of NADPH by LC-MS/MS analysis. Type of data set: ADME, microsome. (Liver microsomes are vesicles of endoplasmic reticulum, rich in cytochrome P450 enzymes.)
The nature of data set [2]: Intrinsic clearance in human liver microsomes assessed per mg protein in presence of NADPH by LC-MS/MS analysis. Format: ADME, microsome. To be noted: read-out: CLH.
Data set [3] can be described thus: Half life in mouse liver microsomes in presence of NADPH by LC-MS/MS analysis. Format: ADME, microsome.
Data set [4] can be described thus: Intrinsic clearance in mouse liver microsomes assessed per mg protein in presence of NADPH by LC-MS/MS analysis. Format: ADME, microsome. To be noted: read-out: CLH.
For data set [5], the target named is T1, Receptor-interacting serine/threonine-protein kinase 1 (Homo sapiens, UniProt Q13546).
T1 sequence (Q13546 whole entry): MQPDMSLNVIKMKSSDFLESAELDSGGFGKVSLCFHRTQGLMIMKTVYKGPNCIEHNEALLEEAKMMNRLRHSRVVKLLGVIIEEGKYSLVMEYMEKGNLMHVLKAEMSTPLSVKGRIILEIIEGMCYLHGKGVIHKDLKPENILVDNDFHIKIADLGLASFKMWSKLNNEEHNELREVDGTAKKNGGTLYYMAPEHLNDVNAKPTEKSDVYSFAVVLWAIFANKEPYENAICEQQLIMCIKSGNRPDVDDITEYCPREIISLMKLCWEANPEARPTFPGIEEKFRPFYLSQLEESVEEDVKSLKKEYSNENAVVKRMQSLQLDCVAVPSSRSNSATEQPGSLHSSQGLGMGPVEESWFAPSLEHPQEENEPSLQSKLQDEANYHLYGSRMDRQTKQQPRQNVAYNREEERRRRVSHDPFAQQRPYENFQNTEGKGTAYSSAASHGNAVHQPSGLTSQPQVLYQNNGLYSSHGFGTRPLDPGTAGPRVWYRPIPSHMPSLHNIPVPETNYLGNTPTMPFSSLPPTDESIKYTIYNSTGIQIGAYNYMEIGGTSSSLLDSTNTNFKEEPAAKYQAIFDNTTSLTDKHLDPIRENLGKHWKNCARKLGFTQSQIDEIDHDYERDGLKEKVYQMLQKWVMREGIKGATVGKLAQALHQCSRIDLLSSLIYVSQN
The data set can be described thus: Inhibition of recombinant GST-tagged RIP1 (unknown origin) after 4 hrs by ADP-Glo kinase assay. In general terms: In ADP-Glo the light output rises with the ADP produced.

In data set [6] the target is Indoleamine 2,3-dioxygenase 1 (Homo sapiens, UniProt P14902). The data set can be described thus: Inhibition of recombinant human IDO expressed in Escherichia coli assessed as reduction in kynurenine production at 200 uM using L-tryptophan as substrate after 3 hrs by methylene blue dye based assay. In short, it runs like this: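 Reaction mix: 50 mM MES pH 6.5, 20 mM ascorbate, 2250 U/mL catalase, 10 μM methylene blue, 200 μM L-Trp, 100 nM recombinant IDO, 200 μM compound or DMSO. Incubated 37 °C for 3 h; kynurenine colour read at 321 nm.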

Data set [7] concerns Mus musculus. In words: Protection against TNFalpha-induced mortality in C57BL/6J mouse assessed as survival rate at 6 mg/kg, ip administered as single dose 17 mins before TNFalpha injection measured every 30 mins up to 60 hrs post TNFalpha injection (reference value: 50%). Type of data set: functional.
Data set [8] has as its system Mus musculus. In words: Protection against TNFalpha-induced multiorgan damage in C57BL/6J mouse assessed as inhibition of TNFalpha-induced increase in IL-6 level at 6 mg/kg, ip administered as single dose 17 mins before TNFalpha injection measured 12 hrs post TNFalpha injection. Type of data set: functional, organism-based. In short, it runs like this:
(§1)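 C57BL/6 mice given mTNFα IV, then a single 6 mg/kg IP compound dose 17 min before TNFα. Blood taken 12 h after TNFα for mIL-6 and mIL-1β.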

Data set [9] concerns Mus musculus. The data set can be described thus: Protection against TNFalpha-induced multiorgan damage in C57BL/6J mouse assessed as inhibition of TNFalpha-induced increase in IL-1beta level at 6 mg/kg, ip administered as single dose 17 mins before TNFalpha injection measured 12 hrs post TNFalpha injection. Format: functional, organism-based. In a few lines: as §1
Data set [10] deals with Receptor-interacting serine/threonine-protein kinase 3 (Homo sapiens) (UniProt Q9Y572). The data set can be described thus: Inhibition of full length recombinant human N-terminal GST-tagged RIP3 expressed in baculovirus infected sf9 cells at 10 uM using MBP as substrate preincubated for 15 mins followed by MBP/ATP mixture addition measured after 90 mins by ADP-Glo kinase assay.

Active and inactive are the calls of the source. The rule behind the calls is not given here. Some results are limits rather than exact numbers.

In general, half-life refers to the time in which the quantity being followed falls by half. Usually IC50 stands for the concentration needed to halve the response being measured.

Sequence of Indoleamine 2,3-dioxygenase 1 (P14902 whole entry): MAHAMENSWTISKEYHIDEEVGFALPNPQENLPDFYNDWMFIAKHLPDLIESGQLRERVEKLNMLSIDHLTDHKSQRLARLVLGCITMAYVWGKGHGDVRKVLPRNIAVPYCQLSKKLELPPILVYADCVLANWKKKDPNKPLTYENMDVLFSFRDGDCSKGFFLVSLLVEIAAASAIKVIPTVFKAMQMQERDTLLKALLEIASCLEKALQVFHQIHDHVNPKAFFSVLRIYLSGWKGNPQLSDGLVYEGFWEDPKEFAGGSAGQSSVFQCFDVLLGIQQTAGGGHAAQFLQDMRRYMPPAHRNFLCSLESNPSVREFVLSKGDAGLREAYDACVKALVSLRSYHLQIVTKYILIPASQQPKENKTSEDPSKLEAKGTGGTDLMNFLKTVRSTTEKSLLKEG
Sequence of Receptor-interacting serine/threonine-protein kinase 3 (Homo sapiens) (Q9Y572 whole entry, looked up): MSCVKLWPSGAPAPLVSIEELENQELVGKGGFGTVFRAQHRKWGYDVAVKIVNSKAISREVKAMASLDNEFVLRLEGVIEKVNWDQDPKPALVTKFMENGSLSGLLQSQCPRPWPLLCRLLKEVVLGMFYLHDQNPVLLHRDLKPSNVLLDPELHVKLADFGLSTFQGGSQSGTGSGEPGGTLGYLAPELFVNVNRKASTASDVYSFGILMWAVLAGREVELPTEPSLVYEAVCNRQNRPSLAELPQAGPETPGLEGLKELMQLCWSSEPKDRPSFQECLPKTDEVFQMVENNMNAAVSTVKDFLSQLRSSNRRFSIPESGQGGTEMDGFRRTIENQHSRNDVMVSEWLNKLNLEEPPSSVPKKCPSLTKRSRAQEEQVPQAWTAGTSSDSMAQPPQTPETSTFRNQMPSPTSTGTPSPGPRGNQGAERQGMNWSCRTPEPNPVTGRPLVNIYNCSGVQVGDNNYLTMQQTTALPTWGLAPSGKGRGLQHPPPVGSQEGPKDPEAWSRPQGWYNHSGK

For the compound `CCC(C)(C)C(=O)N(O)Cc1cc(F)cc(F)c1F`, the half-life was 66.6 min in data set [1] and 9.21 min in [3]. The figures for the microsomal CLint in data set [2] and in [4] were 10.4 µL/min/mg and 75.3 µL/min/mg, respectively.

As for `CCC(C)(C)C(=O)N(O)Cc1ccc(F)cc1F`, the half-life in [1] was 198 min; in data set [3] it was 23.2 min. In addition, the microsomal CLint in [2] was 3.5 µL/min/mg; in data set [4] it was 29.9 µL/min/mg.

On to `CCC(C)(C)C(=O)NC(CO)c1ccccc1` (stereo not drawn), for which the half-life in data set [1] is over 200 min.

Turning to `CCC(C)(C)C(=O)N(O)Cc1cc(F)c(F)c(F)c1`, the values for the half-life in [1] and in data set [3] were 66 min and 7.89 min, respectively. In addition, the microsomal CLint in data set [2] came to 10.5 µL/min/mg; in data set [4] it was 87.8 µL/min/mg.

With `CN1C(=O)C(Cc2c[nH]c3ccccc23)NC1=S` (stereo not drawn) [NECROSTATIN], the IC50 in data set [5] was 760 nM. The “inhibition (INH)” value in data set [6] was “Active”. Further, the survival at 6 mg/kg in data set [7] was 60%. Also, the inhibition result in data set [8] and in data set [9] was “Active” throughout. For the same compound, the inhibition result in data set [10] is “inactive”.

For `CCC(C)(C)C(=O)N(O)Cc1ccc(F)cc1`, the half-life in [1] came to 178 min; in data set [3], 24.1 min. In addition, the figures for the microsomal CLint in data set [2] and in [4] were 3.9 µL/min/mg and 28.8 µL/min/mg, respectively.

As to `CCC(C)(C)C(=O)N(O)Cc1ccc(F)c(F)c1`, the half-life in data set [1] turned out to be 107 min; in data set [3], 11.3 min. Also, the microsomal CLint came out at 6.5 µL/min/mg in data set [2] and 61.4 µL/min/mg in [4].

In the case of `CCC(C)(C)C(=O)NC(C)c1ccccc1` (stereo not drawn), in data set [1], the half-life is over 200 min.

In the case of `CCC(C)(C)C(=O)N(O)Cc1ccc(F)c(F)c1F`, the half-life in data set [1] was 52.9 min; in data set [3], 13.9 min. In addition, the microsomal CLint worked out at 13.1 µL/min/mg in data set [2] and 49.9 µL/min/mg in data set [4].

Take `CCC(C)(C)C(=O)NCc1ccccc1`: the half-life in [1] is over 200 min.

For the origin of these results see ChEMBL document CHEMBL3992509, “Discovery of a Highly Potent, Selective, and Metabolically Stable Inhibitor of Receptor-Interacting Protein 1 (RIP1) for the Treatment of Systemic Inflammatory Response Syndrome” (J Med Chem, 2017).
